In ChEMBL document CHEMBL1141109, “Synthesis of an estrogen receptor beta-selective radioligand: 5-[18F]fluoro-(2R,3S)-2,3-bis(4-hydroxyphenyl)pentanenitrile and comparison of in vivo distribution with 16alpha-[18F]fluoro-17beta-estradiol” (J Med Chem, 2005):
One block for each compound: values may come before it.

Legend:
[1] = Biodistribution of [18F]FES in beta estrogen receptor knock out mouse thymus after 30 min(n=2); mice in nonestrus stage; assay type: ADME, organism-based; settings: in vivo, 0.5 h
[2] = Biodistribution of [18F]FES in alpha estrogen receptor knock out mouse lung after 1 h; (n=3); assay type: ADME, organism-based; settings: in vivo
[3] = Biodistribution of [18F]FES in alpha estrogen receptor knock out mouse lung after 2 h; (n=3); assay type: ADME, organism-based; settings: in vivo
In short: (§1)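 Female αERKO mice were rested 48 h after shipping and fed estrogen-free chow. They were staged by daily vaginal smears and studied in diestrus. Each received 13 µCi [18F]FES in 100 µL 10% ethanol/saline and was sacrificed at 30 min, 1 h or 2 h (n = 3 per time). Tissue uptake is given as %ID/g ± SD.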

[4] = Biodistribution of [18F]FES in alpha estrogen receptor knock out mouse ovaries after 1 h; (n=3); assay type: ADME, organism-based, Female gonad; settings: in vivo; in short: as §1
[5] = Biodistribution of [18F]FES in beta estrogen receptor knock out mouse brain after 1 h; (n=3); assay type: ADME, organism-based; settings: in vivo
[6] = Biodistribution of [18F]FES in alpha estrogen receptor knock out mouse brain after 1 h; (n=3); assay type: ADME, organism-based; settings: in vivo
In short: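 αERKO mice were kept on estrogen-free chow and studied in diestrus, as staged by vaginal smear. Each was injected with 13 µCi tracer in 100 µL 10% ethanol/saline and killed at 30 min, 1 h or 2 h (n = 3 each). Organ activity was gamma-counted and expressed as %ID/g ± SD.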

[7] = Biodistribution of [18F]FES in beta estrogen receptor knock out mouse kidney after 1 h; (n=3); assay type: ADME, organism-based; settings: in vivo
[8] = Biodistribution of [18F]FES in beta estrogen receptor knock out mouse fat after 2 h; (n=3); assay type: ADME, organism-based, Adipose tissue; settings: in vivo
[9] = Biodistribution of [18F]FES in alpha estrogen receptor knock out mouse kidney after 1 h; (n=3); assay type: ADME, organism-based; settings: in vivo; in short: as §1
[10] = Biodistribution of [18F]-FES in alpha estrogen receptor knock out mouse kidney after 2 h; (n=3); assay type: ADME, organism-based; settings: in vivo
In short: (§2)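 Female αERKO mice rested 48 h after shipping and fed estrogen-free chow. Estrous stage was checked by daily vaginal smears, and mice were used in diestrus. Each received 13 µCi [18F]FES in 100 µL 10% ethanol/saline. Animals were sacrificed at 30 min, 1 h or 2 h (n = 3 each). Tissue uptake is reported as %ID/g ± SD.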

[11] = Biodistribution of [18F]FES in beta estrogen receptor knock out mouse ovaries after 2 h; (n=3); assay type: ADME, organism-based, Female gonad; settings: in vivo
[12] = Biodistribution of [18F]FES in beta estrogen receptor knock out mouse fat after 30 min(n=2); mice in nonestrus stage; assay type: ADME, organism-based, Adipose tissue; settings: in vivo, 0.5 h
[13] = Biodistribution of [18F]FES in alpha estrogen receptor knock out mouse brain after 30 min; (n=3); assay type: ADME, organism-based; settings: in vivo, 0.5 h; in short: as §2
[14] = Biodistribution of [18F]FES in beta estrogen receptor knock out mouse kidney after 30 min; (n=3); assay type: ADME, organism-based; settings: in vivo, 0.5 h
[15] = Biodistribution of [18F]FES in beta estrogen receptor knock out mouse thymus after 30 min; (n=3); assay type: ADME, organism-based; settings: in vivo, 0.5 h
[16] = Biodistribution of [18F]FEDPN in alpha estrogen receptor knock out mouse kidney after 30 min; (n=3); assay type: ADME, organism-based; settings: in vivo, 0.5 h
In short: (§3)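 ERKO female mice (αERKO or βERKO), rested 48 h after shipping, placed on estrogen-free chow, and staged by daily vaginal smears. Injected in a nonestrous stage with 11 µCi [18F]FEDPN in 130 µL of 10% ethanol/saline. Killed at 30 min, 1 h or 2 h. Organs counted and reported as %ID/g ± SD, three animals per point.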

[17] = Biodistribution of [18F]FEDPN in beta estrogen receptor knock out mouse uterus after 1 h; (n=3); assay type: ADME, organism-based; settings: in vivo
In short: (§4)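 αERKO and βERKO mice were fed estrogen-free chow and staged by daily vaginal smears. Mice in a nonestrous stage each received 11 µCi tracer in 130 µL 10% ethanol/saline. Organs were taken at 30 min, 1 h or 2 h and gamma-counted. Uptake is expressed as %ID/g ± SD, three animals per point.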

[18] = Biodistribution of [18F]FEDPN in beta estrogen receptor knock out mouse uterus after 2 h; (n=3); assay type: ADME, organism-based; settings: in vivo; in short: as §4
[19] = Biodistribution of [18F]-FEDPN in rat uterus after 2 h when given in tail vein; (n=5); assay type: ADME, organism-based; settings: in vivo, iv
In short: (§5)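 Immature female Sprague–Dawley rats (<25 days old) anesthetized with isoflurane/O2. Given 20 µCi tracer by tail vein in 150 µL of 20% ethanol/saline. […] Killed at 30 min, 1 h or 2 h. Blood and organs blotted, weighed and gamma-counted against a standard dilution of the injectate. Reported as %ID/g ± SD, n=5.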

[20] = Biodistribution of [18F]FEDPN in rat bone after 30 min when given in tail vein; (n=5); assay type: ADME, organism-based, Bone element; settings: in vivo, iv, 0.5 h
In short: (§6)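 Immature female Sprague–Dawley rats (<25 days old) under isoflurane/O2 got 20 µCi tracer in 150 µL 20% ethanol/saline by tail vein. […] Rats were killed at 30 min, 1 h or 2 h. Organs were blotted, weighed and gamma-counted against an injectate standard. Data are %ID/g ± SD, five rats per point.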

[21] = Biodistribution of [18F]-FEDPN in rat ovaries after 1 hr when given in tail vein; (n=5); assay type: ADME, organism-based, Female gonad; settings: in vivo, iv; in short: as §5
[22] = Biodistribution of [18F]FEDPN in alpha estrogen receptor knock out mouse lung after 1 h; (n=3); assay type: ADME, organism-based; settings: in vivo
In short: (§7)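 αERKO and βERKO mice, staged by daily vaginal smears and kept on estrogen-free chow, were studied in a nonestrous stage. Each mouse received 11 μCi of tracer in 130 μL of 10% ethanol/saline. Mice were killed at 30 min, 1 h or 2 h (n = 3 each). Organs were removed, blotted, weighed and gamma-counted against an injectate standard. Uptake is given as %ID/g ± SD.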

[23] = Biodistribution of [18F]FEDPN in beta estrogen receptor knock out mouse blood after 1 h; (n=3); assay type: ADME, organism-based; settings: in vivo; in short: as §7
[24] = Biodistribution of [18F]FEDPN in rat bone after 1 h when given in tail vein; (n=5); assay type: ADME, organism-based, Bone element; settings: in vivo, iv; in short: as §6
[25] = Biodistribution of [18F]-FEDPN in rat kidney after 2 hr when given in tail vein; (n=5); assay type: ADME, organism-based; settings: in vivo, iv; in short: as §5
[26] = Biodistribution of [18F]FEDPN in rat bone after 1 h block when given in tail vein; (n=5); assay type: ADME, organism-based, Bone element; settings: in vivo, iv; in short: as §6
[27] = Biodistribution of [18F]-FEDPN in rat spleen after 1 hr block when given in tail vein; (n=5); assay type: ADME, organism-based; settings: in vivo, iv; in short: as §5
[28] = Biodistribution of [18F]FEDPN in beta estrogen receptor knock out mouse heart after 2 h; (n=3); assay type: ADME, organism-based; settings: in vivo; in short: as §7
[29] = Biodistribution of [18F]FEDPN in alpha estrogen receptor knock out mouse blood after 2 h; (n=3); assay type: ADME, organism-based; settings: in vivo; in short: as §3
[30] = Biodistribution of [18F]FEDPN in alpha estrogen receptor knock out mouse bone after 30 min; (n=3); assay type: ADME, organism-based, Bone element; settings: in vivo, 0.5 h; in short: as §3
[31] = Biodistribution of [18F]FEDPN in alpha estrogen receptor knock out mouse fat after 30 min; (n=3); assay type: ADME, organism-based, Adipose tissue; settings: in vivo, 0.5 h; in short: as §3
[32] = Biodistribution of [18F]FEDPN in alpha estrogen receptor knock out mouse thymus after 2 h; (n=3); assay type: ADME, organism-based; settings: in vivo; in short: as §7
[33] = target: Estrogen receptor (Mus musculus) (UniProt O08537+P19785); assay: Ratio of [18F]FEDPN uptake in uterus of ERbeta KO-mouse (diestrus) and ERalpha KO-mouse (nonestrus) after 2 hr
Sequence of Estrogen receptor (Mus musculus) (O08537 whole entry, looked up): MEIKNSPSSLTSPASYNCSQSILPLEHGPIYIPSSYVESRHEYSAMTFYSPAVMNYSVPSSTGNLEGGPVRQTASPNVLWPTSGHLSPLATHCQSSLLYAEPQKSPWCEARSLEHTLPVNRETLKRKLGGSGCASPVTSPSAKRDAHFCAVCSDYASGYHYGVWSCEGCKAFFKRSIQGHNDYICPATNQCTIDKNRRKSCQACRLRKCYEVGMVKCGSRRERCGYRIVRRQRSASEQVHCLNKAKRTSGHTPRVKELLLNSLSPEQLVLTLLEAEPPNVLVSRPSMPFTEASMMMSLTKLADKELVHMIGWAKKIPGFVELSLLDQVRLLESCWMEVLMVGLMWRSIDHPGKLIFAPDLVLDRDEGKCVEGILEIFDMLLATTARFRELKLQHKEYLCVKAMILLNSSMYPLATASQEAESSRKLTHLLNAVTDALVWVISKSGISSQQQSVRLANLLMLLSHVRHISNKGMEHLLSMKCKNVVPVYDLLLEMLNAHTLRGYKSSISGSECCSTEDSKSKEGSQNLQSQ
Sequence of Estrogen receptor (Mus musculus) (P19785 whole entry, looked up): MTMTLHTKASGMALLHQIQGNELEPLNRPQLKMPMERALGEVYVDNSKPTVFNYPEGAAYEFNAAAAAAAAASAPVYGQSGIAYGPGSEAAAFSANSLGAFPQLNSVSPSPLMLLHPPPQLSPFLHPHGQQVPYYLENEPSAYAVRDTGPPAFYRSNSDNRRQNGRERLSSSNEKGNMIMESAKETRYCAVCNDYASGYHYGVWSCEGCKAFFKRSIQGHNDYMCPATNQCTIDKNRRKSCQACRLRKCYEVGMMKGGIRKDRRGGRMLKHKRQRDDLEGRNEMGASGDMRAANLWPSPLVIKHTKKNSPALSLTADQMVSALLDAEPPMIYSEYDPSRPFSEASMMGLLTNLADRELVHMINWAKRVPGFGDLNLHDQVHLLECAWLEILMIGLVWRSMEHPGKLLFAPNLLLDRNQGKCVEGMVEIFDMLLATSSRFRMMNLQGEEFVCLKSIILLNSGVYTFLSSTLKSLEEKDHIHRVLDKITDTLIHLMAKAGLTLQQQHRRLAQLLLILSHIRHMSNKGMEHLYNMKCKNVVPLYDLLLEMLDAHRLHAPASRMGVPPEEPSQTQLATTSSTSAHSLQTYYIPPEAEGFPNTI

Biodistribution [1]: 1.65 %ID/g | Biodistribution [2]: 0.39 %ID/g | Biodistribution [3]: 0.17 %ID/g | Biodistribution [4]: 0.49 %ID/g | Biodistribution [5]: 0.35 %ID/g | Biodistribution [6]: 0.07 %ID/g | Biodistribution [7]: 2.14 %ID/g | Biodistribution [8]: 0.41 %ID/g | Biodistribution [9]: 1.07 %ID/g | Biodistribution [10]: 0.72 %ID/g | Biodistribution [11]: 3.4 %ID/g | Biodistribution [12]: 2.31 %ID/g | Biodistribution [13]: 0.41 %ID/g | Biodistribution [14]: 3.83 %ID/g | Biodistribution [15]: 1.38 %ID/g
Compound: C[C@]12CC[C@@H]3c4ccc(O)cc4CC[C@H]3[C@@H]1C[C@@H](F)[C@@H]2O [FLUOROESTRADIOL]

Biodistribution [16]: 7.22 %ID/g | Biodistribution [17]: 0.54 %ID/g | Biodistribution [18]: 0.31 %ID/g | Biodistribution [19]: 0.28 %ID/g | Biodistribution [20]: 2.12 %ID/g | Biodistribution [21]: 0.67 %ID/g | Biodistribution [22]: 2.04 %ID/g | Biodistribution [23]: 1.12 %ID/g | Biodistribution [24]: 2.22 %ID/g | Biodistribution [25]: 0.97 %ID/g | Biodistribution [26]: 1.82 %ID/g | Biodistribution [27]: 0.1 %ID/g | Biodistribution [28]: 0.21 %ID/g | Biodistribution [29]: 0.23 %ID/g | Biodistribution [30]: 3.47 %ID/g | Biodistribution [31]: 0.57 %ID/g | Biodistribution [32]: 0.28 %ID/g | Ratio [33]: 1.29
Compound: N#C[C@H](c1ccc(O)cc1)[C@@H](CCF)c1ccc(O)cc1
